Experimental data published in ChEMBL document CHEMBL1146654, “3-(7-Azaindolyl)-4-arylmaleimides as potent, selective inhibitors of glycogen synthase kinase-3” (Bioorg Med Chem Lett, 2004).
pEC50, pIC50: −log10 of the molar value.

Experiments:
[1] = target: Ribosomal protein S6 kinase alpha-3 (Homo sapiens, UniProt P51812); assay: Inhibition of Ribosomal S6 kinase 3
[2] = target: T1, Protein kinase C beta type (Homo sapiens, UniProt P05771); assay: Inhibitory concentration against human protein kinase C-betaII using histone as substrate
Target sequence in this assay (P05771 whole entry): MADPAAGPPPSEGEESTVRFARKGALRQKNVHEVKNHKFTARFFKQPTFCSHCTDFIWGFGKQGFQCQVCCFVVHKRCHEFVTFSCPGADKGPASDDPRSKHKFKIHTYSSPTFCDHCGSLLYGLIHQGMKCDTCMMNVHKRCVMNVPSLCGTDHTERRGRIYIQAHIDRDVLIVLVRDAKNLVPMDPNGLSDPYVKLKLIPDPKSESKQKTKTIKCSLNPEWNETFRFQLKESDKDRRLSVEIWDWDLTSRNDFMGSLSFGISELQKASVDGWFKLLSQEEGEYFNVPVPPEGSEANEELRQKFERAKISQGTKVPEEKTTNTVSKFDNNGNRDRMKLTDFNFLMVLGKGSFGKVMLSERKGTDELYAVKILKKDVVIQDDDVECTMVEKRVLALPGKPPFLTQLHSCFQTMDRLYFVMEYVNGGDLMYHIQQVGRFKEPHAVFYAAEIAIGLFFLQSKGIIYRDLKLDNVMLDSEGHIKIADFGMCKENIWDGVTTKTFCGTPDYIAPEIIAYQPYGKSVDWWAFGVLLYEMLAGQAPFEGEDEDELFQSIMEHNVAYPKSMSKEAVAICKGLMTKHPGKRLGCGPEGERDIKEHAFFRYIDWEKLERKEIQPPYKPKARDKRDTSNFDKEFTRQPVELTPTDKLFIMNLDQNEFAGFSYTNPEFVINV

[3] = target: MAP kinase-activated protein kinase 2 (Homo sapiens) (UniProt P49137); assay: Inhibition of MAP kinase-activated protein kinase 2; parameters: scale not given: the % may be the effect or the level left
[4] = target: Tyrosine-protein kinase Lyn (Homo sapiens, UniProt P07948); assay: Inhibition of Protein tyrosine kinase Lyn
[5] = target: Glycogen synthase kinase-3 beta (Homo sapiens, UniProt P49841); assay: Effective concentration of compound against glycogen synthase kinase-3 in HEK293 cells; type: functional, cell-based
Method in brief: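 HEK293 cells exposed to compound; glycogen synthase activity then measured in cell extracts as ¹⁴C-UDP glucose incorporation into glycogen. EC₅₀ averaged from triplicate determinations.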

[6] = target: 3-phosphoinositide-dependent protein kinase 1 (Homo sapiens, UniProt O15530); assay: Inhibition of PDK1
[7] = target: T1, Protein kinase C beta type; assay: Inhibition of protein kinase C-betaII at 10 uM
Target sequence in this assay (P05771 2-671 limits assumed): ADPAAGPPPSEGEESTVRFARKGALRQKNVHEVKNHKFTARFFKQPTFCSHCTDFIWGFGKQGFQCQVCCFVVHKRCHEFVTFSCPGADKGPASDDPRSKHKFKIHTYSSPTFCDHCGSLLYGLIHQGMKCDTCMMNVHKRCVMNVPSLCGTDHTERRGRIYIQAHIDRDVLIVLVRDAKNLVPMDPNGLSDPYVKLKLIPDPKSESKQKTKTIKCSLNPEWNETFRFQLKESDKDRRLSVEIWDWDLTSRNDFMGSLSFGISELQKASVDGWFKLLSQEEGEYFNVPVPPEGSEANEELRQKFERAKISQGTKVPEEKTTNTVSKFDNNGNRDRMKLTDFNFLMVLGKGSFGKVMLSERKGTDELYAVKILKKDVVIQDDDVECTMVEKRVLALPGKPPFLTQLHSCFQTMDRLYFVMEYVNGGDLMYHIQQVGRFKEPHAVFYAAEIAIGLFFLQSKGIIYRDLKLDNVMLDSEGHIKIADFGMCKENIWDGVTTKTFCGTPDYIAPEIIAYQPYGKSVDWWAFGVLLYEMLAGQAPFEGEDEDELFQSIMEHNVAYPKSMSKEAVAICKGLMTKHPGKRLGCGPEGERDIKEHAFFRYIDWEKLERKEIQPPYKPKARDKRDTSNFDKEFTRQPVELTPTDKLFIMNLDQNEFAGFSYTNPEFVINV

[8] = target: Ribosomal protein S6 kinase alpha-5 (Homo sapiens, UniProt O75582); assay: Inhibition of MSK-1 kinase
[9] = system: Casein kinase I (Saccharomyces cerevisiae); assay: Inhibition of Casein kinase I; parameters: scale not given: the % may be the effect or the level left

Chain of MAP kinase-activated protein kinase 2 (Homo sapiens) (P49137 whole entry, looked up): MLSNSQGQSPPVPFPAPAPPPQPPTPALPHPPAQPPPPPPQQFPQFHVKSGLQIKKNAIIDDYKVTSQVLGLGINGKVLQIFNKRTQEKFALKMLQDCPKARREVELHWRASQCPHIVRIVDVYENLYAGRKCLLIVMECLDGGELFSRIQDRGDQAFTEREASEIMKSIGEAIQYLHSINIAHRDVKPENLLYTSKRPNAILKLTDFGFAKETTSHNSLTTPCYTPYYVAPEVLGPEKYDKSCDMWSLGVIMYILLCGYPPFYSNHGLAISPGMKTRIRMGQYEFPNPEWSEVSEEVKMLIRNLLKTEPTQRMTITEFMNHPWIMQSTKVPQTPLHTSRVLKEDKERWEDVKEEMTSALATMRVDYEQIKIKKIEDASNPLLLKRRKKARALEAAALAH
Chain of Ribosomal protein S6 kinase alpha-3 (P51812 whole entry): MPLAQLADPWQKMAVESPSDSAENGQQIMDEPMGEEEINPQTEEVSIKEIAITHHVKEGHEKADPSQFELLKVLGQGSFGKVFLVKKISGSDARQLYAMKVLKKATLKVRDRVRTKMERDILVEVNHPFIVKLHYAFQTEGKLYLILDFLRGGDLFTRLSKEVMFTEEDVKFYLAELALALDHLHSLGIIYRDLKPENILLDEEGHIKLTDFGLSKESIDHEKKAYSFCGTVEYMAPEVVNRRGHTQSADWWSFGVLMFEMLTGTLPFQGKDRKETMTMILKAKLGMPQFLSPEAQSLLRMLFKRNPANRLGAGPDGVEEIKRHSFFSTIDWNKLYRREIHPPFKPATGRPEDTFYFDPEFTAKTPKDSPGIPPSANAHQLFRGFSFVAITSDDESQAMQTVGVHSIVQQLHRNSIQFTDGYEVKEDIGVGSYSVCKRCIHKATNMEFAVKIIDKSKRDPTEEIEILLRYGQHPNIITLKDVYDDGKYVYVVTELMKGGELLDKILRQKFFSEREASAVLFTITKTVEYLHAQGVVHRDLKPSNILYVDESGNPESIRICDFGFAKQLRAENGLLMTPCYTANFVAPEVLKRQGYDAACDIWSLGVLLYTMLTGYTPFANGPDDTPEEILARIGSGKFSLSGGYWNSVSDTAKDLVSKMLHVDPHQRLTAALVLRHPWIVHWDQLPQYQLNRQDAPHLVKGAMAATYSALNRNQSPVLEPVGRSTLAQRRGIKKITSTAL
Chain of Glycogen synthase kinase-3 beta (P49841 whole entry): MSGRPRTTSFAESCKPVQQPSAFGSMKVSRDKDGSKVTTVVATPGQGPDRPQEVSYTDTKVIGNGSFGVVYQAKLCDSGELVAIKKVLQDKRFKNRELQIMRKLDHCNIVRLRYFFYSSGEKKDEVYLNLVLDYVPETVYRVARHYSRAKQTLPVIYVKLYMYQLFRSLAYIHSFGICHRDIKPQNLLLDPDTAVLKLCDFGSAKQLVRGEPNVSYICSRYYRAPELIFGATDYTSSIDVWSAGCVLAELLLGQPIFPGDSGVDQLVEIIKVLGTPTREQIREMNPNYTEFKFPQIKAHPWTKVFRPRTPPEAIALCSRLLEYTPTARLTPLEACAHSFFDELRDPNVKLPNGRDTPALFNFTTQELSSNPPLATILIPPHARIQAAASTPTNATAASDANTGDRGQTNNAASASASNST
Chain of Tyrosine-protein kinase Lyn (P07948 whole entry): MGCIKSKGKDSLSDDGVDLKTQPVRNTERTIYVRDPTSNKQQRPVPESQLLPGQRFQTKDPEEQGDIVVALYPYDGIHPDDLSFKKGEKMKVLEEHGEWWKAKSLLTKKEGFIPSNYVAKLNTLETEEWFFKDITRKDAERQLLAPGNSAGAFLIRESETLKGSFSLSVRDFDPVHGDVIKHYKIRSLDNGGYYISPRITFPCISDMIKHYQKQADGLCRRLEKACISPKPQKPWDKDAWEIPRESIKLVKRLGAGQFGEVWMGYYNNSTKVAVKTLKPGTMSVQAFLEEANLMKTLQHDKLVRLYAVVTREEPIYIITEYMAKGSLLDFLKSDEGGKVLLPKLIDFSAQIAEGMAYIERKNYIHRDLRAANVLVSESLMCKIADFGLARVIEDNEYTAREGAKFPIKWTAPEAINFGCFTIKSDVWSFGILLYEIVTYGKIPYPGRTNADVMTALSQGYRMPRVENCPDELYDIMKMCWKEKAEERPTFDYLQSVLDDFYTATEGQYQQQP
Chain of Ribosomal protein S6 kinase alpha-5 (O75582 whole entry): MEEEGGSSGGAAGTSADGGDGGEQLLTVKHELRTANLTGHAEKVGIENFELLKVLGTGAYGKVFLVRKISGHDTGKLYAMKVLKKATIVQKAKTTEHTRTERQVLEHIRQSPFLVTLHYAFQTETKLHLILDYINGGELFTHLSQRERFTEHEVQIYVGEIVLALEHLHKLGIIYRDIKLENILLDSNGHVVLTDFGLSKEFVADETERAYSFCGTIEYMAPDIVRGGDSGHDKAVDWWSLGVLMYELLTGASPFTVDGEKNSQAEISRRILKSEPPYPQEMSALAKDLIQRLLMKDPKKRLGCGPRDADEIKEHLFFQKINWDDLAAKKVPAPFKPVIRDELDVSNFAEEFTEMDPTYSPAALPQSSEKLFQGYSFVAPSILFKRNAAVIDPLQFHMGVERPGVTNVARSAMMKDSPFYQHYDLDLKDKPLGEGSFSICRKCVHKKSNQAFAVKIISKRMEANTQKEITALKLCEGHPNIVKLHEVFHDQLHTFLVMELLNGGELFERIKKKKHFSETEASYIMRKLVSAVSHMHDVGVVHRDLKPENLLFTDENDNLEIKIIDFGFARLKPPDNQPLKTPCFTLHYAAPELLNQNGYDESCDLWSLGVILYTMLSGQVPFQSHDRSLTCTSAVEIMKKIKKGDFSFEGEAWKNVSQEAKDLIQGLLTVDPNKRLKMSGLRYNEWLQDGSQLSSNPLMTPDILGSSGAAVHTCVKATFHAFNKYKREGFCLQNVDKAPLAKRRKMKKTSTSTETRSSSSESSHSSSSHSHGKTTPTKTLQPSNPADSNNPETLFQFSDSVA
Chain of 3-phosphoinositide-dependent protein kinase 1 (O15530 whole entry): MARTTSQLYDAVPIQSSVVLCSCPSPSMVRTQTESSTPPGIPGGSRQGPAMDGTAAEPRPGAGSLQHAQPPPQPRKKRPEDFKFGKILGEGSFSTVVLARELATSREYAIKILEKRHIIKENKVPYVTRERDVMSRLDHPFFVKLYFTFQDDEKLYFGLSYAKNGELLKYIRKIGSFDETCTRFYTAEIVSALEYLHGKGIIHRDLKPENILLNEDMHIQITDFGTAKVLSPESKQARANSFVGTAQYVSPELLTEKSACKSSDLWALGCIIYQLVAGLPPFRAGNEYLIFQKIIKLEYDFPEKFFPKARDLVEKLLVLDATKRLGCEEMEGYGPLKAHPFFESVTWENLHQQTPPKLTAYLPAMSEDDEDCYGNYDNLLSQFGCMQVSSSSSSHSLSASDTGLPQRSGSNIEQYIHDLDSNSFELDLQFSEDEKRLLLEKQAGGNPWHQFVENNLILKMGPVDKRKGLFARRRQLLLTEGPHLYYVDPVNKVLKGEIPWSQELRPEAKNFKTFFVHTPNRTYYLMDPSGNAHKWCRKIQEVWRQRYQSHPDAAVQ

| pIC50 [1] | pIC50 [2] | Activity [3] [%] | pIC50 [4] | pEC50 [5] | pIC50 [6] | inhibition [7] [%] | pIC50 [8] | Activity [9] [%] | SMILES |
| --- | --- | --- | --- | --- | --- | --- | --- | --- | --- |
| 5.70 | 5.36 | 97 |  |  |  |  |  |  | COCCCn1cc(C2=C(c3ccccc3O)C(=O)NC2=O)c2cccnc21 |
| 6.19 | 5.65 |  | 5.74 | 7.40 | 6.24 |  |  |  | COc1ccccc1C1=C(c2cn(CCCNC(=O)OC(C)(C)C)c3ncccc23)C(=O)NC1=O |
|  |  | 85 |  | 6.21 |  | < 50 | < 5.00 | 66 | O=C1NC(=O)C(c2cn(CCCO)c3ncccc23)=C1c1ncc(C(F)(F)F)cc1Cl |
